From the M2OR odorant receptor database

Key:
Conditions in all cases: stereoisomer not certain
OR10A3 (Homo sapiens) = molecular target: T1, OR10A3 (Homo sapiens) (UniProt P58181)
T1 sequence (whole entry): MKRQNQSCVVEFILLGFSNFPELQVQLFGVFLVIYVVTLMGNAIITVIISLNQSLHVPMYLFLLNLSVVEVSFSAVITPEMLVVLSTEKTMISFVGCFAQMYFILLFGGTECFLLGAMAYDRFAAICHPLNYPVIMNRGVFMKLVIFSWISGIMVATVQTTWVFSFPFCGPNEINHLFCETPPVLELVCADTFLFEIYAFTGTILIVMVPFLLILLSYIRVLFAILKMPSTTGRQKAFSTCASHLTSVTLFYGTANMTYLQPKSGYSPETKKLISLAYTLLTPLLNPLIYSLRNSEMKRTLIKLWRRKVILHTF
Summary of the method: (§1)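 Transient luciferase assays in mammalian cell lines were common, though methods varied by source. The values come from published papers and their supplementary material, with extra details from the original authors when needed. Responsive refers to a measured signal the original authors judged statistically different from baseline, and non-responsive (inactive) to the remainder.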

OR10A4 (Homo sapiens) = molecular target: T2, OR10A4 (Homo sapiens) (UniProt Q9H209)
T2 sequence (whole entry): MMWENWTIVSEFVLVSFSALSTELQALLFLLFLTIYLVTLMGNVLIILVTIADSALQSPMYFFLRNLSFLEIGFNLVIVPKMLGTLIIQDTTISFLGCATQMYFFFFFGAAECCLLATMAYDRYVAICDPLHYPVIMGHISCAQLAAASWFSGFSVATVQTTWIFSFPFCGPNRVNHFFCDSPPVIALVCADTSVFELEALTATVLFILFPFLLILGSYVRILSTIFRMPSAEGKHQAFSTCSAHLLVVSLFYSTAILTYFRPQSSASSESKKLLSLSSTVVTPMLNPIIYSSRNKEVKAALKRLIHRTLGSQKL
Summary of the method: as §1

OR10A5 (Homo sapiens) = molecular target: T3, OR10A5 (Homo sapiens) (UniProt Q9H207)
T3 sequence (whole entry): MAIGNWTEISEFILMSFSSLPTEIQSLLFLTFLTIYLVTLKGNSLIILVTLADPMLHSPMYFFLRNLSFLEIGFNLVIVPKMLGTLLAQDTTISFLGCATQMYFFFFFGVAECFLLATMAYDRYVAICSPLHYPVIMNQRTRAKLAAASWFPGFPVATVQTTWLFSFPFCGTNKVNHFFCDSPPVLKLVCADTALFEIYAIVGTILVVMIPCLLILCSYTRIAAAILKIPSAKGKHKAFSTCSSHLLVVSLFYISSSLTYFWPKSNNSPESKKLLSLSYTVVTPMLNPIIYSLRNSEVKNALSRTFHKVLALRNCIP
Summary of the method: as §1

OR10A6 (Homo sapiens) = molecular target: T4, OR10A6 (Homo sapiens) (UniProt Q8NH74)
T4 sequence (whole entry): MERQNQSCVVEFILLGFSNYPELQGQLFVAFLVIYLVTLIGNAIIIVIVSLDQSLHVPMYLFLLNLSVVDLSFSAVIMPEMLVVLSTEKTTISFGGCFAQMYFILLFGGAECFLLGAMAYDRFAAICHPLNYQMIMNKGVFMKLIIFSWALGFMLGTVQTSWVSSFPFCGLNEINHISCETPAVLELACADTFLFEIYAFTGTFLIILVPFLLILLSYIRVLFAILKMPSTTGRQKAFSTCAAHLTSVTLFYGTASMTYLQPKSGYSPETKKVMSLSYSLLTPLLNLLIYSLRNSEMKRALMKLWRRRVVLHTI
Summary of the method: as §1

OR10A7 (Homo sapiens) = molecular target: T5, OR10A7 (Homo sapiens) (UniProt Q8NGE5)
T5 sequence (whole entry): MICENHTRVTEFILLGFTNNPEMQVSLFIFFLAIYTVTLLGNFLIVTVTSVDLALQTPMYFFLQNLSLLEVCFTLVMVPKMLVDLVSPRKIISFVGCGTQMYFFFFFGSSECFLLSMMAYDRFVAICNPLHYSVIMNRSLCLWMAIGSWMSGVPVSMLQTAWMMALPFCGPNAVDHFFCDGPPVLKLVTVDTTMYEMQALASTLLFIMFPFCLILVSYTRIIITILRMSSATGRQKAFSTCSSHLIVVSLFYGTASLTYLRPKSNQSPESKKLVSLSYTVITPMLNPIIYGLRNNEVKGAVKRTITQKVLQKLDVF
Summary of the method: as §1

OR10AD1 (Homo sapiens) = molecular target: T6, OR10AD1 (Homo sapiens) (UniProt Q8NGE0)
T6 sequence (whole entry): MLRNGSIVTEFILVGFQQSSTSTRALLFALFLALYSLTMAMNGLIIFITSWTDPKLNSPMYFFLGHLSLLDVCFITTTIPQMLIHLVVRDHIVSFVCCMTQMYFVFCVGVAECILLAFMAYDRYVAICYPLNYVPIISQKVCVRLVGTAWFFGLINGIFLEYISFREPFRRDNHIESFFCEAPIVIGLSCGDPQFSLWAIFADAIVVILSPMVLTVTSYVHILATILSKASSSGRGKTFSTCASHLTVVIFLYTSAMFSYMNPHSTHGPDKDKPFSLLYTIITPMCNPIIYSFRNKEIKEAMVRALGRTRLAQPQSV
Summary of the method: as §1

OR10AG1 (Homo sapiens) = molecular target: T7, OR10AG1 (Homo sapiens) (UniProt Q8NH19)
T7 sequence (whole entry): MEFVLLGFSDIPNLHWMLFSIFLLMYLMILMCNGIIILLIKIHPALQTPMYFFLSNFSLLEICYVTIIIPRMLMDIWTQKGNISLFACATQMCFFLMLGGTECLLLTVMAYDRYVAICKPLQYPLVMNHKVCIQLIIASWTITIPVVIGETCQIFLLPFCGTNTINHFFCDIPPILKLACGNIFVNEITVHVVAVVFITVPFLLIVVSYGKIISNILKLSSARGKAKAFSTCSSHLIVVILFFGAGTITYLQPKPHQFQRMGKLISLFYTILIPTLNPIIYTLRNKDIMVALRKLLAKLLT
Summary of the method: as §1

OR10C1 (Homo sapiens) = molecular target: T8, OR10C1 (Homo sapiens) (UniProt Q96KK4)
T8 sequence (whole entry): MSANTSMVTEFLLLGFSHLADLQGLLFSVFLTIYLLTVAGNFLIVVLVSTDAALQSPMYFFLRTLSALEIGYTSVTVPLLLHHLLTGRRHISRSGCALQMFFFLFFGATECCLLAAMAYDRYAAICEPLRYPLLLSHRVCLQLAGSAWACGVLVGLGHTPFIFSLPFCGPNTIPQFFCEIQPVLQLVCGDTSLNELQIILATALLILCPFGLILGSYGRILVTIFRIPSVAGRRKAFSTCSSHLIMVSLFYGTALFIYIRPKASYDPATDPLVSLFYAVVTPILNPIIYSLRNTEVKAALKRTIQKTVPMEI
Summary of the method: as §1

OR10D3 (Homo sapiens) = molecular target: T9, OR10D3 (Homo sapiens) (UniProt Q8NH80)
T9 sequence (whole entry): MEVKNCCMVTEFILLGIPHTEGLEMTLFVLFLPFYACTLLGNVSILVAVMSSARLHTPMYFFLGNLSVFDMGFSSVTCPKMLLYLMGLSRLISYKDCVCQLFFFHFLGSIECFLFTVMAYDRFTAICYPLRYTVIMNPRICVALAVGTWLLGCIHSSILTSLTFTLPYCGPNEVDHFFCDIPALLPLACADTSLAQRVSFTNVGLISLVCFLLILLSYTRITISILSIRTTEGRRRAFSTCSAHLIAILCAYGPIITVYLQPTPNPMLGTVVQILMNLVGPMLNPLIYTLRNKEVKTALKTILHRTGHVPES
Summary of the method: as §1

Measured: odorant receptor agonist call;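 also: active if original authors judged signal statistically different from baseline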

CCC(S)C(C)CO (centres undefined)
inactive: all assays above
